procasp7 counter: activates human procaspase-7, counter-screen for procaspase-3 activators | 330,000 compounds, 0.093% hits | AID 463210 | P55210 | activation, % at 8.5 µM | recombinant procaspase-7, Ac-DEVD-pNA absorbance 405 nm; D23A/D198A/D206A triple mutant, cannot self-cleave; scale: DMSO 0, 5 µM enzyme 100;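 active = percent activation above the screen-wide mean plus 3 SD, cut at about 25% in these data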
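Test system: Procaspase-7 triple mutant (PC-7 D3A). Also added: Ac-DEVD-pNA substrate, 400 µM as added. Schedule: 1 h enzyme–compound preincubation and 2 h substrate reaction, both 25 °C. Signal: p-Nitroaniline absorbance at 405 nm, read at 0 and 120 min. Control set: low DMSO alone, high DMSO plus 5 µM PC-7.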
CHT PAM: allosterically activates the human high affinity choline transporter; Q9GZV3; CHT-expressing cells, membrane potential dye, choline EC20; active compounds read high; LV-AA mutant CHT in HEK293 cells; B-score at 10 µM; 310,000 compounds, 0.49% hits; AID 488977;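 active = initial fluorescence not abnormally high and integrated response B-score, plate-corrected, over 3 SD above library mean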
Target sequence (Q9GZV3 whole entry, looked up): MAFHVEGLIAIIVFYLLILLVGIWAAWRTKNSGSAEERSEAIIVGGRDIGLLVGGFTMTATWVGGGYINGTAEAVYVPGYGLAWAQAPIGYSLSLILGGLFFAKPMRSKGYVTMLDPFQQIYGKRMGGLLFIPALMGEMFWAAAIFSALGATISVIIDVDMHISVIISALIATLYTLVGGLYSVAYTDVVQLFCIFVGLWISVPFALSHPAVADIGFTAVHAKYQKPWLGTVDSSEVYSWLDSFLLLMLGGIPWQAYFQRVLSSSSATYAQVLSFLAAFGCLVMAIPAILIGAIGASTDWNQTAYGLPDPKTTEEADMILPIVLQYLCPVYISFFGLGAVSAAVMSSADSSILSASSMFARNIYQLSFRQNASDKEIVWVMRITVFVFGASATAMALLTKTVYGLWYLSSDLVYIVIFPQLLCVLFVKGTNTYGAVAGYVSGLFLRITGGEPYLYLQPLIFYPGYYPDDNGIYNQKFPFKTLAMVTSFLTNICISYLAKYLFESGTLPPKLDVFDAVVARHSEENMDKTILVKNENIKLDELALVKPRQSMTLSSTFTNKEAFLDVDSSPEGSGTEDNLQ
CHT inh: human CHT choline transport inhibition; CHT-expressing cells, membrane potential dye, choline response; active compounds read low; B-score at 10 µM; 310,000 compounds, 0.86% hits;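 active = B-score over 3 SD under the library average, and starting fluorescence ratio not unusually high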;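 note: choline stimulus applied at its EC90 after an EC20 pre-addition; B-score computed on integrated fluorescence ratio after choline addition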
proCasp3 act: procaspase-3 (human) activation | recombinant procaspase-3 D3A, Ac-DEVD-pNA absorbance 405 nm | P42574 | 330,000 compounds, 0.11% hits | activation, % at 8.5 µM | AID 463141;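 active = activation above the mean of all tested compounds plus 3 SD, cut at about 21% in these data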;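 note: 0% = DMSO alone and 100% = DMSO wells spiked with extra 5 µM PC-3 D3A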
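Technique: 405 nm absorbance of p-nitroaniline, reads at 0 and 120 min; Test system: Procaspase-3 D3A mutant; Incubation: 1 h enzyme-compound preincubation, then 2 h substrate reaction, 25 °C; Repeats: singlicate, each compound tested once; Benchmarks: low control DMSO wells, high control DMSO plus 5 µM PC-3 D3A.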
The depositor's hits bear a star; i = inactive; . = no result given; ! = not active in a repeat. In the library only some 1.3% were active in any assay of this set; here they are far more common.

SMILES	procasp7 counter	CHT PAM	CHT inh	proCasp3 act
CCCCn1c(=O)[nH]c(=O)c2c1nc(CN1C(=O)c3ccccc3S1(=O)=O)n2CCC	7.0	i	i	6.1
CC(C)(C)C(=O)Nc1nc(=S)ss1	-13.3	i	-5.49*	-16.2
CCN1c2ccccc2-c2nc3ccccc3n2C1c1ccco1 (stereo unspecified)	13.6	i	i	8.5
Cc1ccc(NC(=O)c2ccccc2)cc1OC(=O)c1ccccc1	3.5	i	i	-2.8
Cc1c(/C(O)=C2/C(=O)C(=O)N(CCN3CCOCC3)C2c2ccccn2)cnn1-c1ccccc1 (stereo unspecified)	-1.9	i	i	-4.8
COc1ccc(CCNC(=O)CN2C(=O)C(=O)N(C3CCCC3)C2=O)cc1OC	1.1	.	.	7.4
CCCCCCOC(=O)C[N+](C)(C)CCOC1CC2CCC1(C)C2(C)C (stereo unspecified)	-15.2	8.53*	i	-3.8
COc1cc(CNCCc2ccc(F)cc2)ccc1OCc1ccc(Cl)nc1	12.1	i	-5.85*	3.7
COc1cc(-c2nnc(-c3cccnc3)o2)cc(OC)c1OC	5.3	i	i	-2.9
CCCc1cc(NCCCn2ccnc2)n2nc(C)c(-c3ccccc3)c2n1	-2.8	i	-7.14*	-9.0
Cc1ccc(-c2ccc(=O)n(CCC(=O)N3CCN(c4cccc(C)c4)C(C)C3)n2)cc1 (stereo unspecified)	-13.3	i	i	3.3
O=C(O)c1cccc(N/N=C(\N=Nc2ccccc2)c2ccccc2)c1	-13.7	i	-6.44*	-4.6
COc1cccc(OC)c1C(=O)Nc1ccc(S(=O)(=O)Nc2cc(C)nc(C)n2)cc1	1.4	i	-5.27*	-2.7
CCOc1cc(NC(=S)NC)c(OCC)cc1NC(=O)c1ccco1	2.8	i	i	3.1
CC1CCCN(C(=O)c2ccc3c(c2NCCO)C(=O)c2ccccc2C3=O)C1 (stereo unspecified)	-4.4	i	-5.38*	-4.8
COc1cc(/C=C2/C(=N)N3C(=NC2=O)SN=C3S(C)(=O)=O)ccc1OS(=O)(=O)c1ccccc1	0.9	i	-6.23*	1.1
Cc1nn(-c2ccc(Cl)cc2)c2[nH]c(CCl)cc(=O)c12	-3.4	i	-9.41*	-5.1
CC(C)N(C(=O)COC(=O)c1ccccc1C(=O)c1ccc(Cl)c([N+](=O)[O-])c1)C(C)C	7.9	i	i	1.5
NS(=O)(=O)c1ccc(CCNC(=O)C2CCC(Cn3c(=S)[nH]c4ccccc4c3=O)CC2)cc1 (stereo unspecified)	-2.3	i	i	7.8
O=C(c1ccc2c3n(nc2c1)-c1ccccc1CO3)N1CCCCC1	4.8	i	-5.25*	5.6
Nc1c2c(nc3ccccc13)CCCC2	-3.1	7.58*!	i	0.3
Nc1c(C(=O)Nc2ccccc2)sc2nc(-c3cccnc3)ccc12	-10.7	i	-4.94*	-10.2
C=CCOc1ccc(/C=C2\SC(=S)N(NS(=O)(=O)c3ccccc3)C2=O)cc1	-7.5	i	-6.16*	4.1
CCCCOC(=O)C[N+](C)(C)CCOC1CC2CCC1(C)C2(C)C (stereo unspecified)	-3.0	i	i	-0.3
N#CCC(=N)N1CCN(c2ccc(F)cc2)CC1	1.8	i	i	-0.2
SMILES	procasp7 counter	CHT PAM	CHT inh	proCasp3 act
CCn1c(SCC(=O)c2c(N)n(C3CC3)c(=O)[nH]c2=O)nc2cc(S(N)(=O)=O)ccc21	5.0	.	.	1.1
C=CCc1cccc2cc(C(=O)Nc3cccc(C(=O)O)c3)c(=O)oc12	-1.8	i	-6.5*	1.8
COc1cc(C(=O)NCCC2=CCCCC2)cc(OC)c1OC	7.4	i	i	-3.3
OCc1cc(C(O)CNCCCCCCOCCCCc2ccccc2)ccc1O (stereo unspecified)	-6.4	i	-5.78*!	-2.4
O=C(Nc1ccncc1)Nc1ccncc1	6.2	10.1*	i	5.5
Cc1ncc(CO)c(/C=N/NC(=O)c2cc3c(s2)CCCC3)c1O	25.7*	i	i	31.3*
CCC(=O)NC(Nc1sc2c(c1C(=O)OC)CCCC2)(C(F)(F)F)C(F)(F)F	3.2	i	i	-1.1
O=C(CC(Sc1ccc(Br)cc1)C(=O)O)c1ccc(Br)cc1 (stereo unspecified)	-26.8	i	-6.99*	-22.1
O=C(OCC(=O)N1CCCC1=O)c1nc(Cl)c(Cl)c(Cl)c1Cl	-2.4	i	-4.96*	-5.0
Clc1ccc(C2Nc3ccccc3-n3cccc32)cc1 (stereo unspecified)	27.7*	i	i	-1.8
COc1ccc(/C=C/c2ccc3ccccc3[n+]2C)cc1OC	-14.8	i	i	-1.8
COCCN(C(=O)C1=COCCO1)c1c(N)n(CC(C)C)c(=O)[nH]c1=O	4.4	.	.	5.9
Cc1ccc(COC(=O)c2cc([N+](=O)[O-])ccc2N2CCOCC2)cc1	-0.3	6.42*	i	-0.5
NC(CCCCc1ccccc1)c1cccc2ccccc12 (stereo unspecified)	-2.2	10.5*	i	-1.7
O=[N+]([O-])c1cc(Cl)cc(/C=N/NC(=S)Nc2ccc(S(=O)(=O)N3CCOCC3)cc2)c1O	-26.5	i	-8.77*	-16.3
c1ccc(COc2ccc(-c3sc(Nc4ccccc4)n[n+]3-c3ccccc3)cc2)cc1	-5.0	7.99*	i	2.0
Cc1cc(NC(=O)C(C)SCC(=O)OCc2ccc(Cl)cc2Cl)no1 (stereo unspecified)	3.0	.	.	3.6
Cc1onc(-c2c(F)cccc2Cl)c1C(=O)Nc1nnc(C(F)(F)F)s1	6.7	i	-8.68*	2.8
Cc1coc2cc3oc(=O)c(Cc4ccccc4)c(C)c3cc12	2.1	i	i	2.8
CCCN(CCC)CCCNC(=S)Nc1ccc2nc(N3CCCC3)cc(C)c2c1	-1.0	i	-9.51*	5.7
CC(C)(C)c1ccc(C(=O)N2CCC(C(=O)NC3CCCCCC3)CC2)cc1	-9.3	i	-5.11*	-4.7
CC[n+]1ccc2cc(OC)c(OC)cc2c1Cc1ccc(OC)c(OC)c1	-11.3	6.27*	i	-4.5
CC(Oc1ccc2c3c(c(=O)oc2c1)CCCC3)C(=O)NCc1ccccn1 (stereo unspecified)	7.0	i	i	6.3
Cc1cccc(NC(=O)c2cnn(-c3ccccc3)c2C)c1C	0.0	i	i	1.6
CCCN(CCC)CCCNC(=O)c1cn(C)c2ccc(S(=O)(=O)N(C)C3CCCCC3)cc2c1=O	9.2	i	i	-1.7
CCOc1cccc(C(=O)Nc2ccccc2N2CCN(C(=O)C(C)C)CC2)c1	-2.4	i	-5.71*	1.7
